Data as given in article PMC9421316 (Heliyon, 2022).
Like-named read-outs stand apart in the source and are kept apart here. Ends that are not written are not given here.

Columns and labels:
[1] = diluted WSS from periodontally healthy individuals, HPLC, ref McDonald et al. 8, cited from earlier work
[2] = cited from earlier work
[3] = format: in vitro ADME, human; conditions: for % BD (mean ± S.D.): all groups and time points
[4] = Degradation mode of histatins in pooled 1:10 diluted WSS, cationic PAGE; format: in vitro ADME, human; conditions: 100 μg/mL, 37 °C
Method in brief: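 Unstimulated whole saliva from adolescents (n = 8/group: spastic CP with gingivitis, no CP/no gingivitis, no CP with gingivitis) was held on ice ≤3 h, spun at 1,500×g for 2 min then 14,000×g for 20 min at 4 °C, and the supernatant stored at -80 °C. Supernatant was diluted 1:10 in distilled water and pooled by group. Synthetic histatin 1 or 5 (final 100 μg/mL) was incubated at 37 °C for 0–48 h, with aliquots boiled 5 min. Samples were dried, desalted, and run on 20% cationic PAGE; band intensity was compared with time zero.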

speed of degradation, G1 relative to G2 and G3 ([3]; during a 48 h interval, 1:10 diluted WSS): 1.78 times | remaining at 48 h, 100 μg/mL ([3]; human, individual whole saliva supernatant (WSS) diluted 1:10): 56% | metabolised at 4 h, 100 μg/mL ([3]; human, whole saliva supernatant (WSS) diluted 1:10, reduction in band density, G2 and G3 (stated together), 1:10 diluted WSS, 37 °C, printed as after 4 h of incubation): ~14% | % BD (mean ± S.D.) ([3]; saliva of female subjects, 1:10 diluted WSS): 79.3 ± 23.6% | % BD (mean ± S.D.) ([3]; saliva of male subjects, 1:10 diluted WSS): 77.6 ± 20.9% | time after which degradation fragments were observed on cationic PAGE ([4]; pooled G2 WSS diluted 1:10): 8 h | time after which degradation fragments were observed on cationic PAGE ([4]; pooled G3 WSS diluted 1:10): 8 h
Sequence: DSHEKRHHGYRRKFHEKHHSHREFPFYGDYGSNYLYDN [histatin 1]
intact protein degraded ([1]; 0.5 h): 28% | intact protein degraded ([1]; 2 h): 83% | histatin 1 degraded ([2]; 1.5 h of incubation with WSS): approximately 50% | time after which totally degraded ([2]; incubation with WSS): 40 h
